# Measurements published in ChEMBL document CHEMBL3351978, “Optimization of 1,2,4-Triazolopyridines as Inhibitors of Human 11β-Hydroxysteroid Dehydrogenase Type 1 (11β-HSD-1)” (ACS Med Chem Lett, 2014).
# Calls of active or inactive are those of the source. No cut-off for these calls is given here.
# Experiments:
# [1] = Tmax in Balb/C mouse at 3.5 mg/kg, po; type: ADME, organism-based; set-up: dose 3.5 mg/kg, route oral; settings: in vivo
# In short: (§1)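 Male Balb/C mice were given a single oral dose of 3.5 mpk in 0.5% methocel/0.1% Tween-80 in water.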
# [2] = AUC (0 to 8 hrs) in Balb/C mouse at 3.5 mg/kg, po; type: ADME, organism-based; set-up: time < 8 hr, dose 3.5 mg/kg, route oral; settings: plasma; in short: as §1
# [3] = Stability in rat microsomes assessed as parent compound remaining after 30 mins; type: ADME, Microsome; settings: read-out: Stability
# [4] = system: HEK293-EBNA; experiment: Inhibition of cynomolgus monkey recombinant 11beta-HSD-1 expressed in HEK293 EBNA cells using [3H]-cortisone and NADPH by scintillation proximity assay; type: cell-based; settings: Macaca fascicularis
# [5] = Stability in […] monkey microsomes assessed as parent compound remaining after 30 mins; type: ADME, Macaca fascicularis, Microsome; settings: read-out: Stability
# [6] = Cmax in Balb/C mouse at 3.5 mg/kg, po; type: ADME, organism-based; set-up: dose 3.5 mg/kg, route oral; settings: in vivo; in short: as §1
# [7] = Stability in human microsomes assessed as parent compound remaining after 30 mins; type: ADME, Microsome; settings: read-out: Stability
# [8] = Stability in mouse microsomes assessed as parent compound remaining after 30 mins; type: ADME, Microsome; settings: read-out: Stability
# [9] = Solubility at pH 7.4; type: physicochemical; settings: buffer
Structure (SMILES),inhibition [4],also measured
Clc1ccc(C2(c3nnc4c(C5CC5)cccn34)CC2)cc1,Active,Tmax [1]: 1 h; AUC(0-t) at 8 h [2]: 5.6 µM·h; remaining at 0.5 h [3]: 100%; remaining at 0.5 h [5]: 100%; Cmax [6]: 2500 nM; remaining at 0.5 h [7]: 100%; remaining at 0.5 h [8]: 100%; solubility [9]: 76 µg/mL
Clc1ccc(C2(c3nnc4c(OC5CCC5)cccn34)CC2)cc1,Active,
Clc1ccc(C2(c3nnc4c(C5CCC5)cccn34)CC2)cc1,Active,
CC(C)c1cccn2c(C3(c4ccc(Cl)cc4)CC3)nnc12,Active,
Clc1ccc(C2(c3nnc4c(OC5CCOCC5)cccn34)CC2)cc1,Active,
Clc1ccc(C2(c3nnc4c(OCC5CC5)cccn34)CC2)cc1,Active,
Clc1ccc(C2(c3nnc4c(OC5CCCCC5)cccn34)CC2)cc1,inactive,
Cc1cccn2c(C3(c4ccc(Cl)cc4)CC3)nnc12,Active,
